# From PubChem
# Insulin prom up: MIN6 insulin promoter up-regulation. z-score at 5 µM. MIN6 insulin promoter-GFP reporter, high-content imaging; active compounds read high. 190,000 tested, 0.3% active;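 active = z-score above 3 at 5 µM with at least 500 cells counted in the well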
# INS promoter inh: TRM-6 insulin promoter activity inhibition. TRM-6 cells (human fetal islet line), insulin promoter-eGFP reporter, imaging; reporter expression induced with tamoxifen. 130,000 tested, 0.9% active. inhibition, % at 2 µM. AID 1273;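 active = inhibition above the mean plus 3 SD, with well images judged a real hit on visual review, cut at about 60% in these data, passing the limit was not always enough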
# Yeast growth inh: yeast BB579 growth reduction in restrictive medium; S. cerevisiae BB579 growth, OD615, 48 h; inhibition, % at 10 µM; 140,000 tested, 0.51% active; AID 804;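 active = inhibition above a set limit, 3 SD over the mean compound inhibition, cut at about 44% in these data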
#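 Detection: OD615 turbidity measurement; Material: Saccharomyces cerevisiae DeaD strain BB579, replicative lifespan model yeast; Timing: 48 h exposure, 30 °C; Doses: single 10 µM dose; Medium: CSMM-D restrictive synthetic medium containing dextrose (glucose); Controls: amphotericin B at 10 µg/mL as positive control.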
# Yeast lifespan up: extends the lifespan of yeast. S. cerevisiae growth with nicotinamide, OD615; deaD strain in restrictive glucose medium. inhibition of the nicotinamide effect, % at 10 µM. 130,000 tested, 0.68% active. AID 775;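 active = inhibition above a set limit, placed 3 SD over the median of all compounds, cut at about 26% in these data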;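 note: 0% = nicotinamide-treated wells and 100% = cells grown without nicotinamide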
#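 assay system = DeaD-strain S. cerevisiae | measured by = absorbance at 615 nm | probe or stimulus = nicotinamide 1.5 mM | buffer or medium = CSMM-D glucose medium, restrictive | times = 48 h at 30 °C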
# RAM inhibit: inhibitors of the yeast RAM network; S. cerevisiae dse1pr::URA3 reporter, 5-FOA growth OD615, 2 d; analog-sensitive cbk1-as2 kinase mutant strain; inhibition, % at 50 µM; 190,000 tested, 1.8% active;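 active = inhibition above a set limit, 3 SD over mean compound inhibition, cut at about 8.4% in these data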;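 note: 0% = DMSO-only wells with no growth and 100% = 10 µM 1-NA-PP1 full growth; inhibition rescues growth on 5-FOA so higher OD means more RAM inhibition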
# RAM 5-FOA: RAM network inhibition, efflux-deficient strain; shares compounds with RAM inhibit; S. cerevisiae efflux-deficient reporter strain, 5-FOA growth OD615, 2 days; max inhibition, %; 1,200 tested, under 10 active; AID 1305; call rule not given here;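 note: plate controls were vehicle for no effect and reference inhibitor for full effect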
# * = called active by the depositor; u = inconclusive; x = not tested or not shown. An excerpt weighted towards active compounds, which were near 3% of everything screened.
SMILES,Insulin prom up,INS promoter inh,Yeast growth inh,Yeast lifespan up,RAM inhibit,RAM 5-FOA
Cn1c(N=Nc2ccc(N3CCOCC3)cc2)[n+](C)c2ccccc21,0.23,x,x,x,13.2*,16.4
CC(C)Oc1cccc(C(=O)NC(=S)Nc2cccc(C(F)(F)F)c2)c1,-0.4,x,-32.4,-4.4,11.6*,2.4
N#Cc1nc(Cc2ccccc2)oc1N1CCC(Cc2ccccc2)CC1,-0.53,-23.5,-38.3,0.9,12.8*,7.0
O=C(c1cnc(-c2ccccc2)s1)c1ccc(Cl)cc1Cl,x,-20.0,-60.0,-13.0,13.1*,2.3
Cc1ccc(CN(CC(=O)NC2CCCC2)C(=O)CSc2nnc(COc3ccccc3)o2)cc1,0.23,10.3,5.6,x,8.7*,x
Cc1nc(-c2ccc(Cl)cc2)sc1C1(C)CC(c2cccc([N+](=O)[O-])c2)=NO1 (stereo not given),-0.1,x,x,x,x,x
CCOc1cc(/C=N/N=C2/NC(=O)C(CC(=O)O)S2)ccc1OS(=O)(=O)c1ccc(C)cc1 (stereo not given),x,26.7,x,x,12.3*,1.7
COc1ccccc1/C=C(/C(=O)OCC(=O)Nc1ccccc1C(C)C)c1ccccc1,-0.99,57.1,-45.6,3.1,11.9*,2.6
CCn1c(SCC(=O)Nc2nc3ccccc3s2)nc2c(c1=O)SC(C)C2 (stereo not given),-1.52,18.2,-0.4,-7.8,1.2,x
COc1ccc(CNc2oc(Cc3cccc4ccccc34)nc2C#N)cc1,-0.78,x,-25.6,-1.4,12.6*,2.9
COc1cc(/C=C/C(=O)CC(=O)/C=C/c2ccc(O)c(OC)c2)ccc1O,x,-50.0,-6.4,-1.4,8.7*,x
COc1ccc(C(=O)COC(=O)C(CCSC)NS(=O)(=O)c2ccc(Cl)cc2)cc1 (stereo not given),0.04,21.4,-18.3,19.8,15.3*,1.2
Cc1cc(C)nc(NS(=O)(=O)c2ccc(N/C=C\C(=O)c3ccc(Cl)cc3)cc2)n1,-0.38,70.0*,-40.8,-6.5,7.3,x
COCCCn1c(=S)[nH]c(C)c(C)c1=O,-0.29,x,x,x,x,x
O=C(NC1(C(F)(F)F)NC(=O)N(c2ccccc2F)C1=O)c1ccncc1 (stereo not given),0.67,-64.3,-26.3,-1.8,0.3,x
O=C(O)c1cccc(COc2ccc3c(c2)CCC3)c1,1.62,x,x,x,x,x
O=C(/C=C/c1ccccc1)n1cnnc1SC/C=C/c1ccccc1,-0.11,-7.1,-31.6,16.1,11.7*,7.9
NCC12CC3CC(CC(O)(C3)C1)C2,0.19,11.1,-56.6,-2.7,1.1,x
Nc1cc(C(F)(F)F)ccc1-n1cccc1,0.03,x,x,x,2.9,x
Cc1cc(C(=O)NNC2CC(=O)N(c3ccc4ccccc4c3)C2=O)c(C)o1 (stereo not given),-0.45,x,x,x,-0.2,x
CCC(=O)Nc1ccc2c(c1)nc1n2CCSC1,-0.06,x,-25.4,-8.8,0.0,x
COc1cccc(C2=NOC(C(=O)NCc3ccc(F)cc3)C2)c1 (stereo not given),0.44,-100.0,-4.6,-20.9,1.8,x
CCOC(=O)/C(=C/c1ccc(N2CCC(c3ccccc3)=N2)cc1)C(C)=O,0.01,u,-53.3,7.0,19.9*,2.2
COc1ccc2ccccc2c1CN1CCCC(CO)C1 (stereo not given),0.38,13.0,3.8,-18.5,2.5,x
CCOc1ccc2nc3c(cc2c1)CN(CCOC)C(=NCCOC)S3,-0.5,5.7,-31.0,4.1,13.9*,3.3
SMILES,Insulin prom up,INS promoter inh,Yeast growth inh,Yeast lifespan up,RAM inhibit,RAM 5-FOA
CC(/C=C1\N=C(SCc2ccccc2Cl)SC1=O)=C\c1ccccc1,x,37.8,-60.1,2.7,10.3*,x
Cc1cc2c(C)ccc(C)c2nc1SCC(=O)c1cccs1,-0.27,-28.1,-41.9,-12.9,13.5*,1.5
Cc1noc(NS(=O)(=O)c2ccc(N/C=C\C(=O)c3cccs3)cc2)c1C,0.57,22.2,x,x,12.0*,6.3
CNC(=O)[C@@]1(C)C=C[C@@H](Cc2ccccc2)N1C(=O)OC,1.1,23.8,-20.4,-0.9,0.4,x
CC(C)C(NS(=O)(=O)c1cc(C(=O)O)ccc1Cl)C(=O)O (stereo not given),x,x,x,x,0.0,x
Cc1ccc(C(=O)CSc2nnc(COc3cc(C)cc(C)c3)o2)cc1,0.78,-21.4,-20.9,5.1,12.3*,1.4
O=C(Nc1cccnc1)c1ccc(NC(=O)c2ccco2)cc1,1.69,15.8,-18.7,-12.7,0.7,x
O=C(OCC#CCSc1nnc(-c2ccccc2)o1)c1cccs1,x,-2.7,-28.0,-5.3,3.3,x
